Screening results as filed in PubChem BioAssay.
H9c2 TAG inh: triacylglycerol accumulation inhibition | H9c2 cells, Nile Red lipid (TAG) fluorescence; cells loaded with 200 µM oleic acid | AID 651582 | inhibition, % at 12.5 µM | 0.66% of 230,000 active;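 active = pattern-corrected inhibition of lipid staining of at least 50% with the nuclear-stain viability signal not falling by more than 50%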;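 note: 0% = DMSO wells and 100% = triacsin C control wells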
iPSC survival up: hiPSC single-cell survival enhancement. ATPlite luminescence; 100% = ROCK inhibitor wells, 0% = DMSO. survival enhancement, % at 20 µM. 0.044% of 360,000 active; in the data active = survival enhancement above about 18%;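 note: cells exposed to compounds for 16 hours before the ATP read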
NR1D1 modulator: modulators of human Rev-erb alpha DNA binding; Rev-erbα–FITC-DNA binding, fluorescence polarization, 90 min; activity, % at 10 µM; 0.79% of 370,000 active; AID 1259318;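 active = activity above about 14%, limit read from the data; passing the limit was not always enough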;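 note: 0% = DMSO wells with 35 nM protein and 100% = DMSO wells with 750 nM protein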
Target sequence (P20393 whole entry, looked up): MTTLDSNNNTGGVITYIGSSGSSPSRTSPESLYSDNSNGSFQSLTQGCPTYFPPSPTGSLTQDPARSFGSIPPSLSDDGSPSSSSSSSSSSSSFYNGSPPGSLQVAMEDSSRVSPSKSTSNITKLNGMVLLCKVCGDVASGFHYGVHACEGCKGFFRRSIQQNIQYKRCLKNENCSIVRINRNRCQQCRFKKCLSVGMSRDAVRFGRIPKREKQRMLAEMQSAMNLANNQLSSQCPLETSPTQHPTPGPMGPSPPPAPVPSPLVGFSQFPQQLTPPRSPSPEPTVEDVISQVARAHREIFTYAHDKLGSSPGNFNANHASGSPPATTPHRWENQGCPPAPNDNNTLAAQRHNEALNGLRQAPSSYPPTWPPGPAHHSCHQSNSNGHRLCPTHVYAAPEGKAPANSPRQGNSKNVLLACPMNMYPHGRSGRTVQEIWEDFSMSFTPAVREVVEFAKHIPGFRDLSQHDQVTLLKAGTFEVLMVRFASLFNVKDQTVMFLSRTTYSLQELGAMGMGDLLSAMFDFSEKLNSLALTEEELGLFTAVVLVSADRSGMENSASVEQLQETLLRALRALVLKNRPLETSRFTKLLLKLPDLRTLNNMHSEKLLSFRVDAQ
beta cell repl: induces beta-cell replication in MIN6 cells; 0.29% of 330,000 active; AID 2380; MIN6 cells proliferation, ATPlite luminescence, 48 h; cells starved in 0.2% serum; 100% = growth in 10% serum; proliferation, % at 10 µM;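 active = compounds whose signal lies at least 3.5 SD above the mean of all wells on their plate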;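 note: 0% = DMSO-treated cells in low-serum medium and 100% = 10% serum control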
T cruzi repl: T. cruzi replication inhibition; inhibition, % (no concentration beside the values); 1.4% of 300,000 active; T. cruzi beta-gal in NIH3T3, luminescence, 90 h;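 active = mean inhibition across valid replicates above about 55%, limit read from the data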;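 note: signal also drops with host cell toxicity which is not excluded here; 0% = plate median of DMSO wells and 100% = zero luminescence signal; higher percent means less beta-gal luminescence so fewer parasites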
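Incubation – ≥90 h infection period, 3 h prior cell attachment · System – NIH/3T3 fibroblasts plus reporter T. cruzi · Doses – compound pinned at 50 nL/well, DMSO · Read-out basis – percent inhibition of parasite-derived β-gal signal · Signal – luminescent β-galactosidase signal after 60 min lysis · Also added – 5000 T. cruzi trypomastigotes/well · Medium – Low-serum DMEM with 2% FBS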
PG9 Ab binder: PG9 antibody binding by small molecule. TR-FRET gp120-PG9 antibody binding. 0.43% of 360,000 active. inhibition, % at 6.7 µM; in the data active = inhibition above about 8.5%
Numbers without * were called inactive; ? = inconclusive; · = not tested or not shown; ! = repeats disagree. Compounds with a hit are over-represented: about 2.9% of the library has one in this group of screens.

SMILES	H9c2 TAG inh	iPSC survival up	NR1D1 modulator	beta cell repl	T cruzi repl	PG9 Ab binder
COC(=O)c1cc2c(ccn2-c2ccc(F)cc2)n1Cc1ccc(OC(C)=O)cc1	·	-2	-3	-3	58*	-1
Cc1ccc(F)c(S(=O)(=O)NC(=O)C2(C)CCN2C(=O)Cc2ccc(C(C)(C)C)cc2)c1 (centres undefined)	4	6	-3	·	·	-1
C[C@H](CO)N1C[C@H](C)[C@@H](CN(C)Cc2ccncc2)Oc2c(NC(=O)C3CCCCC3)cccc2C1=O	2	2	-2	-3	·	0
Cc1[nH]c2ccccc2c1/C=N/Nc1nc2ccccc2[nH]1	64*	0	3	-4	?	-10
COc1cccc(CNC(=O)N[C@@H](CC(C)C)C(=O)O)c1	4	-4	2	-2	-8	1
O=C(Nc1nc(-c2ccccc2)cs1)c1cccc([N+](=O)[O-])c1	·	2	4	-5	55*	-3
CCOC(=O)c1cc(C#N)c(=S)[nH]c1C	10	1	12	3	3	1
Cc1oc(C(=O)O)cc1COc1ccc2c3c(c(=O)oc2c1C)CCC3	·	-2	-2	-1	-11	0
O=C(Nc1nc2ccc(Cl)cc2s1)C1CC1	7	0	-4	-3	66*	1
COC(=O)c1ccc(Cn2ccc3ccc(-c4ccc5ccn(C(=O)c6ccccc6)c5c4)cc32)cc1	·	·	14	·	·	·
Cc1ccccc1NS(=O)(=O)c1cc2c3c(c1)CC(=O)N3CCC2	·	0	-7	2	2	1
COc1ccc2[nH]c(C)c(CCN(Cc3cccs3)C(=S)Nc3ccccc3)c2c1	-6	-4	3	-6	58*	0
CCOC(=O)c1cc(C#N)c(N2CCCC2)nc1-c1ccccc1	33	1	3	2	25	4
COC(=O)c1ccc(CSC2=NC[C@@H]3[C@@H]4C(=O)N(C)C(=O)[C@@H]4[C@](Cc4ccccc4)(C(=O)OC)N23)cc1	6	-2	-9	·	·	-1
CN1CCN(c2ccccc2NC(=O)c2ccc([N+](=O)[O-])o2)CC1	54*	0	·	-7	32	·
Cn1cc(S(=O)(=O)CC(=O)Nc2ccc(Br)cc2)c2ccccc21	-10	0	-3	2	-2	1
COc1cc(Nc2ccccn2)cc(C(=O)Nc2cccc(C(F)(F)F)c2)c1	35	-1	5	-8	14	-2
CC(C)(C)NS(=O)(=O)c1ccc(NC(=O)C(Sc2ccccc2)c2ccccc2)cc1 (centres undefined)	·	0	-1	-6	56*	-2
CC(=O)N1CCN(Cc2cc(=O)n3cc(Cl)c(C)c(Cl)c3n2)CC1	-1	-2	-5	0	-5	0
Cc1ccc(S(=O)(=O)/N=C2/NC(=O)/C(=C/c3cc([N+](=O)[O-])ccc3O)S2)cc1	·	0	1	2	17	2
CC(C)(C)NS(=O)(=O)c1ccc(NC(=O)c2cc(-c3ccccc3)nc3ccccc23)cc1	·	6	1	-5	59*	-2
O=C(Nc1nc2cc3c(cc2s1)OCO3)C1CC1	-11	-1	2	-2	56*	-2
O=C(N/N=C/c1sc(N2CCOCC2)nc1-c1ccccc1)c1cccc(S(=O)(=O)N2CCCC2)c1	7	0	5	-4	77*	-2
CC(C)CCN1CC(C(=O)NCc2ccccc2)CC1=O (centres undefined)	·	-2	-5	1	-4	1
Cc1nc(NCCc2cnc[nH]2)c2oc3ccccc3c2n1	·	-2	-2	1	71*	-1
SMILES	H9c2 TAG inh	iPSC survival up	NR1D1 modulator	beta cell repl	T cruzi repl	PG9 Ab binder
COc1cc2ncnc(NCCCN3CCOCC3)c2cc1OC	13	2	0	1	-10	-2
CCN1CCN(c2ccc(S(=O)(=O)N3CCCCC3)cc2NC(=O)COc2ccc(F)cc2Cl)CC1	32	0	9	-6	64*	-2
CCOC(=O)c1sc(NC(=O)c2sccc2C)cc1C	51*	-2	6	-3	17	-2
Cc1ccc(CSCCNS(=O)(=O)c2ccc([N+](=O)[O-])cc2)cc1	·	0	0	-4	68*	-1
Oc1c(N=NC(=S)Nc2ccccc2F)c2ccccc2n1Cc1ccccc1F	24	-2	0	-5	88*	-1
O=c1c(Cl)c(Cl)cnn1-c1ccccc1	72*	-6	3	·	50	0
CCc1ccc2[nH]c3nc(N/N=C/c4ccc(O)cc4O)nnc3c2c1	·	0	-9	-4	57*	-3
NC(=O)CC1C(=O)N(c2ccc(Cl)cc2)C(=S)N1NC(=O)c1cccc(F)c1 (centres undefined)	·	0	3	1	-18	-1
CC(=O)Nc1ccc(NC(=O)c2cc(-c3ccccc3)nc3ccccc23)cc1	16	0	-2	-3	6	-2
CCN(CC)CCNc1cc(C)c(C#N)c2nc3ccccc3n12	5	-1	-1	2	57*	-3
O=C(c1cc(-c2ccco2)nn1-c1cccc(Cl)c1)N1CCCCC1	5	9	-7	-2	21	1
COc1ccc(-c2nn(-c3ccccc3)cc2/C=C/C(=O)N2CCN(c3ccccn3)CC2)cc1	-1	-1	4	-2	55*	1
O=c1c2ccc([N+](=O)[O-])cc2ncn1CCOc1ccccc1	-5	0	-4	-3	66*	0
CCOC(=O)C1CCN(Cc2ccc(O)c3ncccc23)CC1	60	1	-1	-6	55*	1
O=[N+]([O-])c1ccc(/C=C/c2ccncc2)cc1	·	0	1	·	65*	-1
Cc1cccc(NC(=O)CCN2C(=O)c3ccccc3C2=O)n1	·	-1	6	2	-14	2
O=C(CCS(=O)(=O)c1ccccc1)N(CCCN1CCOCC1)c1nc2ccccc2s1	18	0	11	-7	8	1
CC(Oc1ccc(Cl)cc1Cl)c1ccnc(N)n1 (centres undefined)	-8	-1	4	-4	3	-3
CC(=O)N(C1=C(Cl)C(=O)c2ccccc2C1=O)C1CCCCC1	6	0	-9	-4	58*	1
Cc1cc(NC(c2cccnc2)c2ccc3cccnc3c2O)no1 (centres undefined)	19	0	-3	-4	50	-1
CCCOc1ccc(-c2nc(SCc3ccccc3)[nH]c(=O)c2C#N)cc1OC	·	0	-1	-6	56*	3
